# High-throughput results from PubChem BioAssay.
# HIV Rev-RRE inh: HIV-1 Rev-RRE binding inhibitors, primary screen, biochemical, FRET, protein-RNA interaction; P05866; Rev peptide-RRE RNA binding; inhibition, % at 8 µM; 97,000 tested, 0.79% active; AID 704, 2007;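 active means inhibition above the screen-wide mean plus 3 SD, cut at about 35% in these data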;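 further: 0% = median DMSO wells and 100% = median Neomycin B control wells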
# Target sequence (P05866 whole entry, looked up): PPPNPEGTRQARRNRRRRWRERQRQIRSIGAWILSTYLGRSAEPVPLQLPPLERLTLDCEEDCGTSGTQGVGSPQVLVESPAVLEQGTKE
#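 assay system = Cy5-tagged RRE RNA duplex with fluorescein-tagged Rev peptide | incubation = 5 + 15 min at 25 °C | also added = labelled Rev peptide | measure = % inhibition of FRET ratio versus controls | benchmarks = DMSO wells as 0% and neomycin B wells as 100% inhibition | measured by = FRET fluorescence readout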
# GALR2 blocker: GALR2 antagonists in receptor-expressing cells, primary screen | antagonist mode | inhibition, % at 4 µM | 140,000 tested, 0.39% active; in the data active means inhibition above about 27%;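 further: cells stimulated with galanin 1-16 at roughly its EC80; 0% = agonist challenge control and 100% = basal control without agonist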
# Target sequence (O43603 whole entry, looked up): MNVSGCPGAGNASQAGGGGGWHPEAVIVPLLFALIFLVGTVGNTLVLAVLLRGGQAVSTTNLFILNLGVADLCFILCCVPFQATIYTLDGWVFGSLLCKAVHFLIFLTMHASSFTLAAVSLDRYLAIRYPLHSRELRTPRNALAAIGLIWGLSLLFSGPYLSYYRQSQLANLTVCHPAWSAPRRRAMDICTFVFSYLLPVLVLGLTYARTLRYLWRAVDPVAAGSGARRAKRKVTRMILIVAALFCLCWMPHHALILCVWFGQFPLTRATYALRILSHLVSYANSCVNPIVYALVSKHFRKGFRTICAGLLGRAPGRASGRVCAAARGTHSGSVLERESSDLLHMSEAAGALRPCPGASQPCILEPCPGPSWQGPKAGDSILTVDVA
# S1P2 agonist: S1P2 receptor agonists, primary screen, cell-based; 97,000 tested, 0.46% active; S1P2-expressing cell line, agonist reporter read-out; activation, % at 4.5 µM; Sphingosine 1-phosphate receptor 2 (Homo sapiens), O95136; in the data active means activation above about 16%;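 further: 0% = vehicle low control and 100% = maximal reference agonist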
# GALR2 ag: GALR2 receptor agonists, primary screen, cell-based; Galanin receptor type 2 (Homo sapiens), O43603; GALR2-expressing cells, agonist activation read-out; activation, % (no concentration beside the values); 140,000 tested, 0.48% active; in the data active means activation above about 5%, passing the limit was not always enough;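 further: 0% = vehicle buffer wells and 100% = reference agonist at full effect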
# EphB4 ephrin blk: EphB4-ephrin-B2 interaction antagonists, primary screen, biochemical, TNYL-RAW peptide probe, fluorescence polarization; inhibition, % at 7 µM; EphB4 LBD / TNYL-RAW-Alexa532 peptide; 97,000 tested, 0.15% active; Ephrin type-B receptor 4 (Homo sapiens), P54760;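 active means inhibition above the screen-wide mean inhibition plus 3 SD, cut at about 15% in these data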;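 further: 0% = DMSO wells and 100% = excess unlabeled TNYL-RAW peptide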
# S1P2 antag: human S1P2 receptor antagonists, primary screen, cell-based | Sphingosine 1-phosphate receptor 2 (Homo sapiens), O95136 | 97,000 tested, 0.21% active | AID 736, 2007 | inhibition, % at 5 µM | cell-based S1P2 antagonist assay, inhibition at 5 uM; in the data active means inhibition above about 45%;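 further: CRE beta-lactamase reporter cells expressing human S1P2 stimulated with S1P; 0% = agonist at EC80 alone and 100% = agonist plus reference antagonist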
# The depositor's hits bear a star; / = no result given; [ ] = another dose, or the depositor's remark. This is a sample that favours compounds with a hit; in the whole collection about 1.8% have one here.
SMILES,HIV Rev-RRE inh,GALR2 blocker,S1P2 agonist,GALR2 ag,EphB4 ephrin blk,S1P2 antag
O=C(NCCCN1CCCC1=O)NC12CC3CC(CC(C3)C1)C2,2,-6,-5,1,16*,11
Cc1ccc(NS(=O)(=O)c2ccc(Cl)c(NC(=S)NC(=O)C3CCCCC3)c2)cc1Cl,/,-5,/,1,/,/
CS(=O)(=O)c1ncc(Cl)c(C(=O)Nc2ccc(N3CCOCC3)cc2)n1,/,29*,/,-1,/,/
CCOC(=O)N1CCN(C(=O)C(=O)NNC(=O)COc2ccc(Cl)cc2)CC1,/,-7,/,-2,/,/
CCOC(=O)c1ccc(NC(=O)CN2C(=O)CCC2=O)cc1,1,-1,1,-3,-1,-14
Fc1ccc(-n2nnnc2-c2cnc(-c3cccs3)nc2C(F)(F)F)cc1,16,11,-11,-1,-3,76*
O=C1/C(=C/c2ccccc2)Nc2ccccc21,129*[fluorescence artefact?],19,-5,-1,7,19
O=C1C(Cc2cccc([N+](=O)[O-])c2)SC(=Nc2ccccc2)N1c1ccccc1 (centres undefined),/,6,/,-2,/,/
C=C1CC(C(=O)N/N=C/c2ccccc2)C1,/,-6,/,-1,/,/
COc1ccccc1/C=C(/C(=O)OCC(=O)Nc1cc(C)ccc1C)c1ccccc1,/,-8,/,-1,/,/
O=C1c2ccccc2-c2onc3ccc(NCCCn4ccnc4)c1c23,137*[fluorescence artefact?],-10,5,1,107*[fluorescence artefact?],-47
CCC(CC)NC(=O)/C=C/c1ccccc1Cl,/,14,/,-1,/,/
CCC(C)NC(=O)C1CCN(c2nc(OC)nc(OC)n2)CC1 (centres undefined),7,-3,22*,-2,2,-4
CN(C)c1nc(N)nc(CSc2n[nH]c(-c3ccccc3)n2)n1,3,-1,31*,-2,3,-30
CCN(CC(=O)Nc1c(C(=O)OC)[nH]c2ccc(Cl)cc12)c1ccc2c(c1)OCO2,7,7,-5,0,-2,4
COc1ccc2c(c1)CC/C(=C\Nc1ccc3c(c1)OCO3)C2=O,32,11,-7,-2,-3,-7
CCSc1nc(-c2ccccc2)nc(C(Cl)Cl)n1,/,-4,/,7.6*,/,/
CCOC(=O)c1c(C)oc2ccc(OC(=O)COc3c(F)c(F)c(F)c(F)c3F)cc12,/,-10,/,0,/,/
COc1ccc(/C(C)=N/NC(=O)c2ccc(N(C)C)cc2)cc1,0,-3,-6,-3,-2,2
CCCCCCc1cc2cc(C(=O)Nc3ccccc3)c(=O)oc2cc1O,/,-7,/,0,/,/
O=C(N/N=C/c1ccc(O)cc1)/C(=C/c1ccccc1)CCO,/,-3,/,0,/,/
C=CCn1c2ccccc2c2nnc(SCN3C(=O)c4ccccc4C3=O)nc21,10,-21,20*,0,0,-21
Cc1cc(C)n2nc3nc4c(cc3c2n1)CCCC4,76*,-1,-2,0,3,-1
COCCNC(=O)/C=C/c1c(Cl)cccc1Cl,/,1,/,0,/,/
Cc1ccc(-n2c(=O)c(C#N)cc3c(=O)n4cccc(C)c4nc32)cc1,11,-10,0,0,6,-19
SMILES,HIV Rev-RRE inh,GALR2 blocker,S1P2 agonist,GALR2 ag,EphB4 ephrin blk,S1P2 antag
O=C1/C(=C/c2ccc(N3CCCC3)cc2)NC(=S)N1C1CC1,137*[fluorescence artefact?],5,-8,-1,5,3
CC(=O)C1C(c2ccc(Br)cc2)C2C(C)=NN=C2CC1(C)O (centres undefined),/,15,/,-2,/,/
COCCCn1c(=N)c(C(=O)NCC2CCCO2)cc2c(=O)n3ccccc3nc21 (centres undefined),12,-10,24*,19*,7,-31
COC(=O)/C(C#N)=C1/SC=C(C)N1c1ccccc1,8,8,-6,-1,1,-3
O=C1/C(=C/Nc2ccc3c(c2)OCO3)CCc2ccccc21,46*,20,-5,-2,-1,27
CCOC(=O)N1CCN(C(=O)CSCC(=O)Nc2nc(-c3ccc(-c4ccccc4)cc3)cs2)CC1,4,7,-6,0,3,87*
O=C(NCc1nnc(SCc2ccc(F)cc2)n1-c1ccc(F)cc1)C12CC3CC(CC(C3)C1)C2,/,-8,/,0,/,/
Cc1cc(C(=O)COC(=O)c2ccc(CO)cc2)c(C)n1CC1COc2ccccc2O1 (centres undefined),/,-8,/,0,/,/
Nc1c(C(=O)NCc2ccc3c(c2)OCO3)c2nc3ccccc3nc2n1CCCN1CCOCC1,4,-15,41*,32*,-5,-38
CCC(=O)N1C(C(=O)NCc2ccc(OC)cc2)CSC1c1ccc(OC)cc1 (centres undefined),6,-2,-3,-3,-4,5
CC1C/C(=C/c2cccn2C)C(=O)/C(=C/c2cccn2C)C1 (centres undefined),136*[fluorescence artefact?],24,-11,1,0,59*
COc1ccc([N+](=O)[O-])cc1NC(=O)c1ccc(CN(c2ccccc2)S(C)(=O)=O)cc1,/,-1,/,0,/,/
Cn1nc(C(=O)NCc2ccc(F)cc2)c2ccccc2c1=O,5,10,-11,0,9,24
Cc1ccc(N=C2S/C(=C\c3cn(CC(=O)O)c4ccccc34)C(=O)N2C)cc1,/,-3,/,-1,/,/
Cc1c(Cl)cccc1NC(=O)CCC(=O)NNC(=O)c1ccco1,8,2,-4,-1,0,11
CCOC(=O)c1c(NC(=O)COC(=O)CNC(=O)c2ccco2)sc(C(C)=O)c1C,/,0,/,0,/,/
Cc1ccc(C2C(C#N)=C(N)SC(N)=C2C#N)o1,92*[fluorescence artefact?],-1,-3,-2,0,7
CC1CCCCC1NS(=O)(=O)c1ccc(S(=O)(=O)NCc2ccncc2)cc1 (centres undefined),10,23,-3,0,3,55*
Cc1ccc(CNC(=O)c2oc3ccc(S(=O)(=O)N4CCOCC4)cc3c2C)cc1,7,6,-6,-2,5,50*
COc1ccc(OC)c2c1C(=O)c1ccccc1C2=O,75*[fluorescence artefact?],10,-3,-3,-2,-21
COc1cccc(C2=CC(c3ccc(C)cc3)n3ncnc3N2)c1 (centres undefined),49*,4,-7,-2,3,17
CCc1ccc(NC(=O)N(Cc2cccnc2)Cc2ccco2)cc1,3,1,-5,-2,0,1
CCOC(=O)C(NCCc1ccccc1F)(NC(C)=O)C(F)(F)F (centres undefined),/,-7,/,0,/,/
COC(=O)c1c(C)c2c(C)cc3ccccn3c-2c1C(=O)OC,46*,-6,-7,-1,6,-20
CCOCCSc1nc2c(c(-c3cccs3)c1C#N)CC/C2=C/c1cccs1,/,-3,/,5.1*,/,/
CCOC(=O)N1CCN(S(=O)(=O)c2ccc3c(c2)oc(=O)n3C)CC1,41*,4,-2,-2,3,5
